Measurements reported in ChEMBL document CHEMBL1667769, “Sodium [2'-[(cyclopropanecarbonyl-ethyl-amino)-methyl]-4'-(6-ethoxy-pyridin-3-yl)-6-methoxy-biphenyl-3-yl]-acetate (AM432): a potent, selective prostaglandin D2 receptor antagonist” (Bioorg Med Chem Lett, 2011).

Tests used:
[1] = target: T1, Prostaglandin D2 receptor 2 (Homo sapiens, UniProt Q9Y5Y4); assay: Displacement of [3H]PGD2 from human CRTh2 receptor expressed in 293 cells by liquid scintillation counting in presence of 0.2 % HSA; type: cell-based, HEK293
T1 sequence (Q9Y5Y4 whole entry): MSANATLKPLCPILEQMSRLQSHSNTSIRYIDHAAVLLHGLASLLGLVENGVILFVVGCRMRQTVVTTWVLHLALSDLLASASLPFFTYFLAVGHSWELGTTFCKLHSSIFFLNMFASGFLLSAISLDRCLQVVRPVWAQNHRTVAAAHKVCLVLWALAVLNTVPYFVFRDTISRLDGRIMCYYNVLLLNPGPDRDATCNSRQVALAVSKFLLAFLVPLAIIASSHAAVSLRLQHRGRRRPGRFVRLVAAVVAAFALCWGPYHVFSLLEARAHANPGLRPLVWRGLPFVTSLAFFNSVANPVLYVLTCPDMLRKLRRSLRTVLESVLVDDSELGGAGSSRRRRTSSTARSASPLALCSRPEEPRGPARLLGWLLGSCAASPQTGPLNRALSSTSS
In short: (§1)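 Membranes from 293 cells stably expressing human DP₂ incubated with [³H]-PGD₂ and increasing compound concentrations. Membranes harvested and washed; bound [³H]-PGD₂ counted. IC₅₀ taken as concentration giving 50% inhibition of binding. Run without and with 0.2% human serum albumin. Values averaged from three experiments (five for the lead).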

[2] = target: T1, Prostaglandin D2 receptor 2; assay: Displacement of [3H]PGD2 from human CRTh2 receptor expressed in 293 cells by liquid scintillation counting; type: cell-based, HEK293; in short: as §1

| SMILES | IC50 [1] [nM] | IC50 [2] [nM] |
| --- | --- | --- |
| CCN(Cc1cc(-c2ccc(F)cn2)ccc1-c1cc(CC(=O)O)ccc1OC)C(=O)C1CC1 | 60 | 9 |
| CCN(Cc1cc(NS(=O)(=O)c2ccc(Cl)cc2)ccc1-c1cc(CC(=O)O)ccc1OC)C(=O)OCc1ccccc1 | 90 | 3 |

The next compounds have a lower IC50 [1] than those just listed; values first:

| IC50 [1] [nM] | IC50 [2] [nM] | SMILES |
| --- | --- | --- |
| 52 | 7 | CCN(Cc1cc(-c2cnc3ccccc3c2)ccc1-c1cc(CC(=O)O)ccc1OC)C(=O)C1CC1 |
| 9 | 1 | CCN(Cc1cc(F)ccc1-c1cc(CC(=O)O)ccc1OC)C(=O)OCc1ccccc1 |
| 7 | 5 | CCN(Cc1cc(S(C)(=O)=O)ccc1-c1cc(CC(=O)O)ccc1OC)C(=O)OCc1ccccc1 |
